Screening data as filed in PubChem BioAssay.
Yeast lifespan up: yeast lifespan extension; 0.68% of 130,000 active; S. cerevisiae growth with nicotinamide, OD615; deaD strain in restrictive glucose medium; inhibition of the nicotinamide effect, % at 10 µM; AID 775;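 active = inhibition above a set limit, placed 3 SD over the median of all compounds, cut at about 26% in these data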;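 note: 0% = nicotinamide-treated wells and 100% = cells grown without nicotinamide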
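Assay system: engineered S. cerevisiae DeaD replicative-lifespan strain, galactose-grown log-phase cells; medium: restrictive CSMM-D dextrose medium; also added: nicotinamide, 1.5 mM, co-present with compound; schedule: 48 h compound exposure at 30 °C, humidified; detection: absorbance at 615 nm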
SDO1 yeast rescue: sdo1-depleted yeast growth rescue; S. cerevisiae sdo1-depleted JHY4D growth rescue, OD600 30 h; active compounds read high; pdr5 snq2 efflux-pump mutant strain; z-score at 10 µM; 0.21% of 140,000 active;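 active = z-score above 3 at both the 24 hr and the 30 hr optical density reads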;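 note: z-score against mean and SD of all compound wells on the same plate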
BB579 growth dn: chemicals that inhibit yeast BB579 growth in restrictive medium (lifespan-shortening candidates); 0.51% of 140,000 active; inhibition, % at 10 µM; S. cerevisiae BB579 growth, OD615, 48 h; AID 804;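 active = inhibition above a set limit, 3 SD over the mean compound inhibition, cut at about 44% in these data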
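Material: Saccharomyces cerevisiae DeaD strain BB579, replicative lifespan model yeast; buffer or medium: CSMM-D restrictive synthetic medium containing dextrose (glucose); compound: 10 µM single dose, DMSO 0.25%; timing: 48 h compound exposure at 30 °C after 4 h preincubation; signal: turbidity as optical density at 615 nm; benchmarks: positive control amphotericin B 10 µg/mL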
RAM inhibit: inhibitors of the yeast RAM network; AID 868; 1.8% of 190,000 active; inhibition, % at 50 µM; S. cerevisiae dse1pr::URA3 reporter, 5-FOA growth OD615, 2 d; analog-sensitive cbk1-as2 kinase mutant strain;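 active = inhibition above a set limit, 3 SD over mean compound inhibition, cut at about 8.4% in these data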;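 note: 0% = DMSO-only wells with no growth and 100% = 10 µM 1-NA-PP1 full growth; inhibition rescues growth on 5-FOA so higher OD means more RAM inhibition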
The depositor's hits bear a star. This is a sample that favours compounds with a hit; in the whole collection about 2.7% have one here.

Oc1ccccc1-c1csc(-c2ccccc2)n1 was read as RAM inhibit 1.9.
`COC(=O)[C@H](Cc1ccccc1)NC(=O)O[C@@H]1C(=O)c2cc(OC)ccc2O[C@H]1c1ccc(OC)c(Br)c1` gave Yeast lifespan up 4.9, SDO1 yeast rescue -0.38, BB579 growth dn -40.6 and RAM inhibit 10.6*.
COc1ccc(CCNC(=O)Cn2c([N+](=O)[O-])cnc2C)cc1OC was read as RAM inhibit 0.4.
For O=C(NN1C(=O)/C(=C/C=C/c2ccccc2)SC1=S)c1ccncc1 the results were RAM inhibit 9.3*.
FC(F)(F)c1ccccc1NC(=S)Nc1cccc(Cl)c1 was read as RAM inhibit 2.2.
O=C(CCn1c(=O)c2sccc2n(CC(=O)OCc2ccccc2)c1=O)NCc1ccco1 was read as Yeast lifespan up -3.1, SDO1 yeast rescue 1.98, BB579 growth dn -23.7 and RAM inhibit 3.3.
Screening Cc1ccc(NC(=O)COC(=O)CSC(=S)N2CCOCC2)cc1 returned RAM inhibit 4.8.
For O=C(Nc1cc(Sc2nc3ccccc3s2)cc([N+](=O)[O-])c1)c1ccccc1 the results were Yeast lifespan up -2.8, SDO1 yeast rescue 0.01, BB579 growth dn -2.1 and RAM inhibit 5.4.
`C=CCn1c(SCC(=O)Nc2sccc2C(N)=O)nc2sc(CC)cc2c1=O` gave Yeast lifespan up 0.1, SDO1 yeast rescue 0.24, BB579 growth dn -43.3 and RAM inhibit 8.5*.
For O=CNn1cnc2c(oc3nc(-c4ccccc4)cc(-c4ccco4)c32)c1=O the results were RAM inhibit -0.1.
For Cc1oc2c(c1C(=O)c1ccccc1)C(=O)C(=O)c1ccccc1-2 the results were Yeast lifespan up -23.8, SDO1 yeast rescue -1.92, BB579 growth dn 0.9 and RAM inhibit 1.8.
Screening CC1=NN(c2ccc(C(F)(F)F)cn2)C(=O)C1 returned Yeast lifespan up 58.1*, SDO1 yeast rescue -0.38, BB579 growth dn -22.8 and RAM inhibit -0.8.
Screening CC[C@H](C)[C@@H](NC(=O)O[C@@H]1C(=O)c2cc(OC)ccc2O[C@H]1c1ccc(OC)c(Br)c1)C(=O)OC returned Yeast lifespan up 5.3, SDO1 yeast rescue -0.74, BB579 growth dn -36.6 and RAM inhibit 3.0.
S=C(NC1CCCCC1)N1CCN(Cc2ccccc2Cl)CC1 was read as RAM inhibit 1.0.
For CCc1ccc(-c2nc(SCC(=O)N3CCOCC3)n[nH]2)cc1 the results were RAM inhibit -0.5.
Screening CCCCn1c(=NC(=O)c2ccco2)c(C(=O)OCC)cc2c(=O)n3ccccc3nc21 returned Yeast lifespan up -1.9, SDO1 yeast rescue -0.55, BB579 growth dn -4.7 and RAM inhibit 2.8.
For c1ccc2c(c1)nnn1c3ccccc3nc21 the results were Yeast lifespan up -15.1, SDO1 yeast rescue -1.01, BB579 growth dn 65.0* and RAM inhibit 3.5.
COc1ccc(C)cc1S(=O)(=O)N1CCN(c2cccc(C(F)(F)F)c2)CC1 was read as Yeast lifespan up 0.3, SDO1 yeast rescue -1.48, BB579 growth dn -71.6 and RAM inhibit 11.3*.
`O=C(O)CCCNc1cc(N2CCC3(CC2)OCCO3)c2noc3c2c1C(=O)c1ccccc1-3` gave Yeast lifespan up 13.9, SDO1 yeast rescue 0.48, BB579 growth dn -21.3 and RAM inhibit 8.7*.
Screening CCN1C(=O)/C(=C2/C(=O)N3c4c(cc(OC(C)=O)cc42)C(C)=CC3(C)C)SC1=S returned Yeast lifespan up 3.3, SDO1 yeast rescue 0.56, BB579 growth dn -29.5 and RAM inhibit 8.7*.
For CC1CCc2sc(C(=O)OCC(=O)NC(C)C)cc2C1 (stereo not drawn) the results were RAM inhibit 2.1.
Screening COC1=C(N)C(=O)c2nc(-c3nc(C(=O)O)c(C)c(-c4ccc(OC)c(OC)c4O)c3N)ccc2C1=O returned Yeast lifespan up -7.2, SDO1 yeast rescue -2.51, BB579 growth dn 97.1* and RAM inhibit 1.9.
Screening O=C(N/N=C/c1cc2c3c(c1O)CCCN3CCC2)c1ccccc1O returned Yeast lifespan up 2.4, SDO1 yeast rescue 0.21, BB579 growth dn 62.4* and RAM inhibit 6.6.
Screening CCOC(=O)c1ccccc1Cc1nc2ccccc2c(=O)[nH]1 returned Yeast lifespan up -0.4, SDO1 yeast rescue 0.27, BB579 growth dn -0.1 and RAM inhibit 5.7.
Screening Cc1ccc(NC(=O)c2c(C(F)(F)F)nn(C)c2SCc2ccc(Cl)cc2)cc1C returned Yeast lifespan up 8.3, SDO1 yeast rescue -0.44, BB579 growth dn -61.0 and RAM inhibit 11.4*.
Screening COc1ccc(CC(=O)Nc2nnc(C(C)C)s2)cc1OC returned RAM inhibit -0.4.
For CC(=O)Cn1ncc(Br)c(Br)c1=O the results were RAM inhibit 9.9*.
For S=C(Nc1ccc2cn[nH]c2c1)Nc1ccccc1Cl the results were Yeast lifespan up 37.1*, SDO1 yeast rescue -0.52, BB579 growth dn -3.9 and RAM inhibit -0.3.
Screening Nc1ccc(SC(F)(F)F)cc1C(=O)c1ccccc1 returned Yeast lifespan up -21.4, SDO1 yeast rescue -1.97, BB579 growth dn 57.1* and RAM inhibit -1.6.
Screening Cc1ccccc1-c1nnc(SCc2ccc(F)cc2)o1 returned Yeast lifespan up -20.3, SDO1 yeast rescue -1.03, BB579 growth dn -72.9 and RAM inhibit 6.5.
Screening COC(=O)C1CCN(Cc2ccc(OCCCN3CCN(c4ccc([N+](=O)[O-])cc4)CC3)cc2)CC1 returned RAM inhibit -0.1.
Screening N#Cc1c(-c2ccccc2)c(-c2ccccc2)nn(CC(=O)NNC(=O)Nc2ccccc2)c1=O returned Yeast lifespan up 62.4*, SDO1 yeast rescue -0.36, BB579 growth dn -10.1 and RAM inhibit 4.0.
`Cc1ccc(Nc2nc3ccccc3nc2-n2nc(C)cc2C)cc1` gave Yeast lifespan up -5.2, SDO1 yeast rescue -0.18, BB579 growth dn -53.7 and RAM inhibit 8.7*.
For CC(NC1CCCCC1)C(=O)NN=C(c1ccccc1)c1ccccc1 (stereo not drawn) the results were RAM inhibit 1.9.
Screening COc1ccccc1NC(=O)C1=C(C)NC(=O)NC1c1cccs1 (stereo not drawn) returned RAM inhibit 0.1.
Screening COc1ccc(/C=C2\SC(=N)N(c3nccs3)C2=O)cc1OC returned Yeast lifespan up 37.5*, SDO1 yeast rescue 1.73, BB579 growth dn -28.4 and RAM inhibit -0.6.
`Cc1cc(C)c(C#N)c(SCC(=O)c2cccs2)n1` gave Yeast lifespan up -13.7, SDO1 yeast rescue -1.59, BB579 growth dn -38.2 and RAM inhibit 2.9.
Screening O=C(Oc1ccc2c(-c3ccccc3)cc(=O)oc2c1)C1CCCCC1 returned Yeast lifespan up -10.7, SDO1 yeast rescue -0.48, BB579 growth dn -30.3 and RAM inhibit 9.3*.
CC(C)CN1C(=O)C(=Nc2cccnc2)c2ccccc21 was read as RAM inhibit 1.3.
